This is an account of results in ChEMBL document CHEMBL3091445, “The 3,7-diazabicyclo[3.3.1]nonane scaffold for subtype selective nicotinic acetylcholine receptor ligands. Part 2: carboxamide derivatives with different spacer motifs” (Bioorg Med Chem, 2013).

For experiment [1], the target named is T1, Neuronal acetylcholine receptor; alpha4/beta2 (Homo sapiens) (UniProt P17787+P43681). As to the kind of experiment: Partial agonist activity at human alpha4beta2 nAChR expressed in Xenopus oocytes at 10 uM incubated for 8 secs followed by compound washout measured after 241 secs by two-electrode voltage clamp technique. The class given is cell-based.
In experiment [2] the target is T2, Nicotinic acetylcholine receptor alpha1/beta1/epsilon/delta (Mus musculus) (UniProt P04756+P09690+P02716+P20782). As to the kind of experiment: Antagonist activity at mouse muscle alpha1beta1epsilondelta nAChR expressed in Xenopus oocytes assessed as inhibition of acetylcholine-induced effect at 1 uM incubated for 8 secs followed by compound washout measured after 241 secs by two-electrode voltage clamp technique. The format is cell-based. For orientation: Two-electrode voltage clamp is typically applied to oocytes expressing channels or transporters.

For experiment [3], the target named is T3, Neuronal acetylcholine receptor; alpha3/beta4 (Homo sapiens) (UniProt P30926+P32297). As to the kind of experiment: Agonist activity at human alpha3beta4 nAChR expressed in Xenopus oocytes at 10 uM incubated for 8 secs followed by compound washout measured after 241 secs by two-electrode voltage clamp technique. The class given is cell-based.
Experiment [4] can be described thus: Displacement of [3H]epibatidine from Torpedo californica electroplax (alpha1)2beta1gammadelta nAChR after 90 mins by liquid scintillation counting analysis. Set-up: species or system Tetronarce californica. Background: Loss of bound radioactivity is the signal in a displacement assay; it reports binding, not function.
Experiment [5] concerns the target Neuronal acetylcholine receptor subunit alpha-7 (Rattus norvegicus, UniProt Q05941). As to the kind of experiment: Displacement of [3H]methyllycaconitine from Sprague-Dawley rat brain alpha7 nAChR after 120 mins by liquid scintillation counting analysis. The class given is tissue-based. The method, boiled down: (§1)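 Radioligand competition binding gave Ki values, reported as mean ± SEM from 2–10 independent experiments.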

Experiment [6] can be described thus: Displacement of [3H]epibatidine from calf adrenal alpha3beta4 nAChR after 90 mins by liquid scintillation counting analysis. Set-up: species or system Bos taurus.
In experiment [7] the target is T1, Neuronal acetylcholine receptor; alpha4/beta2 (Homo sapiens). The experiment in a line: Antagonist activity at human alpha4beta2 nAChR expressed in Xenopus oocytes assessed as inhibition of acetylcholine-induced effect at 1 uM incubated for 8 secs followed by compound washout measured after 241 secs by two-electrode voltage clamp technique. The format is cell-based.

Experiment [8] has as its target Neuronal acetylcholine receptor; alpha4/beta2 (Rattus norvegicus, UniProt P09483+P12390). The experiment in a line: Displacement of [3H]epibatidine from Sprague-Dawley rat brain alpha4beta2 nAChR after 90 mins by liquid scintillation counting analysis. In a few lines: as §1
In experiment [9] the target is Neuronal acetylcholine receptor subunit alpha-7 (Homo sapiens) (UniProt P36544). The experiment in a line: Antagonist activity at human alpha7 nAChR expressed in Xenopus oocytes assessed as inhibition of acetylcholine-induced effect at 1 uM incubated for 12 secs followed by compound washout measured after 181 secs by two-electrode voltage clamp technique. The format is cell-based.
Sequence of Neuronal acetylcholine receptor subunit alpha-7 (Homo sapiens) (P36544 whole entry): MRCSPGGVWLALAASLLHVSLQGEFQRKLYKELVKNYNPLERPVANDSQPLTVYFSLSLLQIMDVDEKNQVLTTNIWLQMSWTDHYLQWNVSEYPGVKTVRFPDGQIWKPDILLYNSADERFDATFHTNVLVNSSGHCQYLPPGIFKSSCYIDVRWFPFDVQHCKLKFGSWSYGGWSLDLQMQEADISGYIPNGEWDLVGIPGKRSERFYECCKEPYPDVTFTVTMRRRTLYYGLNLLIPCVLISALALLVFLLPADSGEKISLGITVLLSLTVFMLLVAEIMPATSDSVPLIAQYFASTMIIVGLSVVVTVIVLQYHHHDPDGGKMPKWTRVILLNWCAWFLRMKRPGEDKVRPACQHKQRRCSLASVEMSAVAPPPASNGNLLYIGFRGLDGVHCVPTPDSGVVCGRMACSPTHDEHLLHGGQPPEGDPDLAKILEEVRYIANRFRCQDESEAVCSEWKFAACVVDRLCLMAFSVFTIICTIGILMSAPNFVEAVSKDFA

In experiment [10] the target is T3, Neuronal acetylcholine receptor; alpha3/beta4 (Homo sapiens). The experiment in a line: Antagonist activity at human alpha3beta4 nAChR expressed in Xenopus oocytes at 1 uM incubated for 8 secs followed by compound washout measured after 241 secs by two-electrode voltage clamp technique. The class given is cell-based.
In experiment [11] the target is T2, Nicotinic acetylcholine receptor alpha1/beta1/epsilon/delta (Mus musculus). The experiment in a line: Agonist activity at mouse muscle alpha1beta1epsilondelta nAChR expressed in Xenopus oocytes at 10 uM incubated for 8 secs followed by compound washout measured after 241 secs by two-electrode voltage clamp technique. The format is cell-based.
Experiment [12] has the same target. The experiment in a line: Agonist activity at mouse muscle alpha1beta1epsilondelta nAChR expressed in Xenopus oocytes at 1 uM incubated for 8 secs followed by compound washout measured after 241 secs by two-electrode voltage clamp technique. The format is cell-based.
Experiment [13] concerns the target Neuronal acetylcholine receptor subunit alpha-7 (Homo sapiens) (UniProt P36544). The experiment in a line: Agonist activity at human alpha7 nAChR expressed in Xenopus oocytes at 1 uM incubated for 12 secs followed by compound washout measured after 181 secs by two-electrode voltage clamp technique. The class given is cell-based.
The target in experiment [14] is T1, Neuronal acetylcholine receptor; alpha4/beta2 (Homo sapiens). As to the kind of experiment: Partial agonist activity at human alpha4beta2 nAChR expressed in Xenopus oocytes at 1 uM incubated for 8 secs followed by compound washout measured after 241 secs by two-electrode voltage clamp technique. The class given is cell-based.
The target in experiment [15] is T3, Neuronal acetylcholine receptor; alpha3/beta4 (Homo sapiens). As to the kind of experiment: Agonist activity at human alpha3beta4 nAChR expressed in Xenopus oocytes at 1 uM incubated for 8 secs followed by compound washout measured after 241 secs by two-electrode voltage clamp technique. The class given is cell-based.

Calls of active or inactive are those of the source. The calls are words filed in the database; no cut-off is given here.

Sequence of Neuronal acetylcholine receptor subunit alpha-7 (Q05941 whole entry): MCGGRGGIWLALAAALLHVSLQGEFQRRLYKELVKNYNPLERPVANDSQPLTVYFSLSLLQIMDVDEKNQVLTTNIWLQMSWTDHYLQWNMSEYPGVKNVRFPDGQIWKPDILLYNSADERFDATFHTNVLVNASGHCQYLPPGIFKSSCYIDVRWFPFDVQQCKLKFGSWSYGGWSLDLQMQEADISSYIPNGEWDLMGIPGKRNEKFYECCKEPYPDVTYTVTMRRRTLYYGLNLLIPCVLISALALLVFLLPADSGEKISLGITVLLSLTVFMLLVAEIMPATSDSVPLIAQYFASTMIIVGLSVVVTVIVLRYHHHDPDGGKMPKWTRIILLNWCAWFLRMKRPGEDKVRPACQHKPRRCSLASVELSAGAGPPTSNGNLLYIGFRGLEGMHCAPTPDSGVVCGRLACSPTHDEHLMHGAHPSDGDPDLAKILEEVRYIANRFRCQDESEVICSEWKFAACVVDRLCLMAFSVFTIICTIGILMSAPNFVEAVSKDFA
Sequence of Neuronal acetylcholine receptor; alpha4/beta2 (P09483 whole entry): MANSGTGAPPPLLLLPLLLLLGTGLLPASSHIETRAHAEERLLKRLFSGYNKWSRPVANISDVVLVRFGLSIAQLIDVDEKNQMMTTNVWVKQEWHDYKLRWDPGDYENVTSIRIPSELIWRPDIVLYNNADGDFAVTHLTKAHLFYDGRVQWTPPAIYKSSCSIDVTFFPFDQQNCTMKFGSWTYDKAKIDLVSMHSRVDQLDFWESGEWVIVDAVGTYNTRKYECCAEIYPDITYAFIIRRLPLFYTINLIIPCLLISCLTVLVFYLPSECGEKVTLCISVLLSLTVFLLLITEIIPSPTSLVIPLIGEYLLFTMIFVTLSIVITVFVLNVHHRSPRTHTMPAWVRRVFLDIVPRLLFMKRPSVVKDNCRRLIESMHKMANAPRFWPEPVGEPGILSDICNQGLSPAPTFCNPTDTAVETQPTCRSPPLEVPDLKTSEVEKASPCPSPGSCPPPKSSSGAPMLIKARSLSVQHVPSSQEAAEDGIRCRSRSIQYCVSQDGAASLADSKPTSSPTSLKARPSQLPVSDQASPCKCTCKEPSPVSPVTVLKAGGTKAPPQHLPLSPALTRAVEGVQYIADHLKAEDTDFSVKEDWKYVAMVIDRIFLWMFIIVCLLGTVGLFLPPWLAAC
Sequence of Neuronal acetylcholine receptor; alpha4/beta2 (P12390 whole entry): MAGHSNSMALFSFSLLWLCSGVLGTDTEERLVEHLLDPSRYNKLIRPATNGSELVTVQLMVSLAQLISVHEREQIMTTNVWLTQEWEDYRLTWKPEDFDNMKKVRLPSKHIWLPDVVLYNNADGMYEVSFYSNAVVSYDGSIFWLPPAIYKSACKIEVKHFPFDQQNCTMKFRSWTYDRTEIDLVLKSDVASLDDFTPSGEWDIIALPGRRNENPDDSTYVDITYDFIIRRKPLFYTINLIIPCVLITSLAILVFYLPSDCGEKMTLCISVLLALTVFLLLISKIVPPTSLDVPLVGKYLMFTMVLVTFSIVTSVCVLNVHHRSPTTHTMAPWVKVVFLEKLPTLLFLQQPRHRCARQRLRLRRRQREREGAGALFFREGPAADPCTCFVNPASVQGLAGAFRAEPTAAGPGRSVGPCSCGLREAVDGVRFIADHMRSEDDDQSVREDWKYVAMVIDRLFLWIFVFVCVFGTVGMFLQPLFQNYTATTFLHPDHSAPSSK

The Ki is the equilibrium dissociation constant of an inhibitor or competing ligand from its target. The low end stands for higher affinity, the high end for lower affinity. Regarding `COc1ccc(C#CC(=O)N2C[C@@H]3CNC[C@@H](C3)C2)cc1Cl`, in experiment [1], the outcome was Active. The inhibition entry in experiment [2] and in experiment [9] was “inactive” each time. Also, the result in experiment [3], in experiment [10] and in experiment [11] was inactive. Moreover, the Ki in [4] was greater than 5 µM; in [5], greater than 1000 nM; in experiment [6], greater than 1000 nM; in experiment [8], 0.991 nM. In experiment [7], the “antagonist activity (active/inactive)” value is “Active”.

For the compound `O=C(Cc1ccc2c(c1)OCO2)N1C[C@@H]2CNC[C@@H](C2)C1`, the outcome in [1] and in experiment [14] was Active. Besides, the inhibition result in [2] and in experiment [9] was “inactive” in each case. The outcome in experiment [3], in experiment [12], in [13], in [15], in [10] and in experiment [11] was inactive. In addition, the Ki in [4] was greater than 5 µM; in [5], greater than 1000 nM; in [6], greater than 1000 nM; in [8] it was 13.2 nM.

Consider `COc1ccc(C#CC(=O)N2C[C@@H]3CNC[C@@H](C3)C2)cc1OC`, for which the result in experiment [1] was Active. Moreover, the inhibition entry in experiment [2] was “Active”. Besides, the outcome in experiment [3], in experiment [10] and in [11] was inactive. The Ki was greater than 5 µM in [4], greater than 1000 nM in [5], greater than 1000 nM in experiment [6] and 2.1 nM in experiment [8]. In addition, the “antagonist activity (active/inactive)” value in [7] is “Active”. In addition, the inhibition entry in [9] was “inactive”.

In the case of `O=C(c1ccc(-n2ccnc2)cc1)N1C[C@@H]2CNC[C@@H](C2)C1`, the outcome in experiment [1] and in [14] was Active. Further, the inhibition result in [2] and in experiment [9] was “inactive” each time. Besides, the outcome in experiment [3], in [12], in experiment [13], in [15], in experiment [10] and in [11] was inactive. Besides, the Ki in experiment [4] is greater than 5 µM; in experiment [5] it was greater than 1000 nM; in [6] it was greater than 1000 nM; in experiment [8], 5.6 nM. Moreover, the “antagonist activity (active/inactive)” value in [7] was “Active”.

Regarding `CS(=O)(=O)c1ccc(CC(=O)N2C[C@@H]3CNC[C@@H](C3)C2)cc1`, the outcome in [1] and in experiment [14] was Active. Also, the inhibition entry in experiment [2] and in experiment [9] was “inactive” each time. For the same compound, the outcome in experiment [3], in experiment [12], in experiment [13], in [15], in [10] and in experiment [11] was inactive. Besides, the Ki in [4] was greater than 5 µM; in [5], greater than 5000 nM; in experiment [6], greater than 5000 nM; in experiment [8], 22.9 nM. In addition, the “antagonist activity (active/inactive)” value in [7] was “Active”.

Consider `O=C(/C=C/c1ccncc1)N1C[C@@H]2CNC[C@@H](C2)C1`, for which the result in experiment [1] and in [14] was Active. In addition, the inhibition entry in experiment [2] and in [9] was “inactive” each time. Besides, the outcome in experiment [3], in experiment [12], in experiment [13], in experiment [15], in [10] and in experiment [11] was inactive. Moreover, the Ki was greater than 5 µM in experiment [4], greater than 10000 nM in [5], greater than 1000 nM in experiment [6] and 1.03 nM in experiment [8].

In the case of `O=C(Cc1ccncc1)N1C[C@@H]2CNC[C@@H](C2)C1`, the outcome in [1] and in experiment [14] was Active. The inhibition result in experiment [2] and in [9] was “inactive” in each case. Further, the outcome in experiment [3], in experiment [12], in [13], in experiment [15], in experiment [10] and in [11] was inactive. Also, the Ki in experiment [4] is greater than 5 µM; in [5], greater than 1000 nM; in experiment [6], greater than 1000 nM; in experiment [8], 14.4 nM.

For the compound `O=C(Cc1cccnc1)N1C[C@@H]2CNC[C@@H](C2)C1`, the outcome in experiment [1] and in experiment [14] was Active. Moreover, the inhibition result in [2] and in experiment [9] was “inactive” each time. In addition, the result in [3], in [12], in experiment [13], in experiment [15], in [10] and in [11] was inactive. Moreover, the inhibition constant Ki in experiment [4] was greater than 5 µM; in experiment [5], greater than 1000 nM; in experiment [6], greater than 1000 nM; in [8] it was 11.2 nM.

Turning to `O=C(C#Cc1ccc2c(c1)OCO2)N1C[C@@H]2CNC[C@@H](C2)C1`, the outcome in experiment [1] was Active. In addition, the inhibition entry in experiment [2] and in experiment [9] was “inactive” each time. For the same compound, the result in experiment [3], in experiment [10] and in experiment [11] was inactive. Further, the Ki is greater than 5 µM in experiment [4], greater than 1000 nM in [5], greater than 1000 nM in [6] and 3.1 nM in experiment [8]. The “antagonist activity (active/inactive)” value in [7] is “Active”.

For `O=C(c1ccc(-c2ccncc2)cc1)N1C[C@@H]2CNC[C@@H](C2)C1`, the outcome in [1] and in [14] was Active. Besides, the inhibition result in [2] and in [9] was “inactive” in each case. Also, the outcome in experiment [3], in [12], in [13], in [15], in [10] and in experiment [11] was inactive. Moreover, the Ki in experiment [4] was greater than 5 µM; in experiment [5], greater than 1000 nM; in experiment [6] it was greater than 1000 nM; in experiment [8] it was 7.1 nM. In [7], the “antagonist activity (active/inactive)” value is “Active”.

In the case of `O=C(c1ccc(-c2cccnc2)cc1)N1C[C@@H]2CNC[C@@H](C2)C1`, the result in experiment [1] and in [14] was Active. Moreover, the inhibition result in experiment [2] and in [9] was “inactive” in each case. For the same compound, the outcome in experiment [3], in experiment [12], in [13], in experiment [15], in [10] and in [11] was inactive. Also, the Ki is greater than 5 µM in experiment [4], greater than 1000 nM in experiment [5], greater than 1000 nM in experiment [6] and 25 nM in experiment [8]. In addition, the “antagonist activity (active/inactive)” value in [7] was “Active”.

Turning to `O=C(/C=C/c1ccccc1)N1C[C@@H]2CNC[C@@H](C2)C1`, the result in experiment [1] and in [14] was Active. Besides, the inhibition result in experiment [2] and in [9] was “inactive” in each case. The result in experiment [3], in experiment [12], in experiment [13], in experiment [15], in experiment [10] and in experiment [11] was inactive. Moreover, the Ki in [4] is greater than 10 µM; in [5], greater than 5000 nM; in experiment [6], greater than 5000 nM; in [8], 55.1 nM.
